Source: ChEMBL document CHEMBL3352193, “Synthesis of novel substituted purine derivatives and identification of the cell death mechanism” (Eur J Med Chem, 2015)
Calls of active or inactive are those of the source. The rule behind the calls is not given here.

Experiments:
[1] = tested on: Mahlavu; assay: Induction of apoptosis in human Mahlavu cells assessed as PARP cleavage at IC50 after 72 hrs by Western blotting analysis; type: functional, cell-based
[2] = Cytotoxicity against human HuH7 cells after 24 hrs by SRB assay; type: functional, cell-based; settings: Huh-7, 24 h
Outline: (§1)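 Sulforhodamine B assay. Cells seeded at 2000–10,000/well and treated the next day in triplicate with ten concentrations (DMSO vehicle, under 1% final) for 24, 48 or 72 h at 37 °C, 5% CO2. Fixed with ice-cold TCA for 1 h at 4 °C, stained with 0.4% SRB in 1% acetic acid, dye solubilized in 10 mM Tris base, A515 read. % inhibition = 100 × (1 − OD drug/OD DMSO). IC50 taken from dose–response curves.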

[3] = Cytotoxicity against human SNU475 cells after 72 hrs by SRB assay; type: functional, cell-based, SNU-475; settings: snu-475
Outline: (§2)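 Liver cancer cell panel, SRB assay after 72 h exposure to ten concentrations (DMSO vehicle under 1%). TCA-fixed, SRB-stained, absorbance at 515 nm. Percent cell death calculated against DMSO-only wells, and IC50 read from dose–response curves.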

[4] = Cytotoxicity against human FOCUS cells after 24 hrs by SRB assay; type: functional, cell-based; outline: as §1
[5] = tested on: Mahlavu; assay: Cytotoxicity against human Mahlavu cells at 2.5 to 40 uM by RT-CES method; type: functional, cell-based; settings: TDE = time-dependent effect
Outline: (§3)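 Real-time impedance sensing (xCELLigence) on E-96 plates, run in triplicate. 2000 cells/well seeded; the next day medium was partly replaced and the compound added at 40, 20, 10, 5 or 2.5 µM, with DMSO-only and medium-only wells. Cell Index recorded every 30 min for at least 120 h at 37 °C, 5% CO2.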

[6] = tested on: Mahlavu; assay: Induction of apoptosis in human Mahlavu cells assessed as total cytochrome c level at IC50 after 72 hrs by Western blotting analysis; type: functional, cell-based
[7] = Cytotoxicity against human HCT116 cells after 72 hrs by SRB assay; type: functional, cell-based; settings: HCT-116, 72 h
Outline: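 SRB screen. Cells seeded at 2000–10,000/well and treated next day for 72 h with 40, 20, 10, 5 and 2.5 µM (DMSO under 1%). TCA fixation, 0.4% SRB staining, Tris solubilization, absorbance at 515 nm. Growth inhibition calculated relative to DMSO-only wells. IC50 derived from the five-concentration inhibition percentages.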

[8] = Cytotoxicity against human SKHEP1 cells after 72 hrs by SRB assay; type: functional, cell-based; settings: SK-HEP1, 72 h; outline: as §2
[9] = Cytotoxicity against human Mahlavu cells after 48 hrs by SRB assay; type: functional, cell-based; outline: as §1
[10] = tested on: Huh-7; assay: Cytotoxicity against human HuH7 cells measured every 30 mins up to 120 hrs by RT-CES method
[11] = tested on: HepG2; assay: Cytotoxicity against human HepG2 cells after 24 hrs by SRB assay; type: functional, cell-based; settings: HepG2, 24 h; outline: as §1
[12] = tested on: HepG2; assay: Cytotoxicity against human HepG2 cells after 48 hrs by SRB assay; type: functional, cell-based; settings: HepG2, 48 h; outline: as §1
[13] = tested on: HepG2; assay: Cytotoxicity against human HepG2 cells after 72 hrs by SRB assay; type: functional, cell-based; settings: HepG2, 72 h; outline: as §1
[14] = tested on: Huh-7; assay: Cytotoxicity against human HuH7 cells assessed as condensed apoptotic nuclei after 72 hrs by Hoechst […] staining-based fluorescence microscopy; type: functional, cell-based
[15] = Cytotoxicity against human Mahlavu cells after 24 hrs by SRB assay; type: functional, cell-based; outline: as §1
[16] = Cytotoxicity against human FOCUS cells after 72 hrs by SRB assay; type: functional, cell-based; outline: as §1
[17] = tested on: HepG2; assay: Cytotoxicity against human HepG2 cells measured every 30 mins up to 120 hrs by RT-CES method
[18] = tested on: Mahlavu; assay: Induction of apoptosis in human Mahlavu cells assessed as Bcl2 expression at IC50 after 72 hrs by Western blotting analysis; type: functional, cell-based
[19] = tested on: Huh-7; assay: Induction of senescence in human HuH7 cells at IC50 to IC100 after 3 to 6 days by BrdU staining-based assay; type: functional, cell-based
Outline: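 Huh7 cells (5000) on coverslips in 6-well plates, treated with compound at IC50 and IC100, doxorubicin 25 ng/ml, or DMSO for 3 and 6 days. Medium refreshed 24 h before assay, containing 30 µM BrdU in one plate. SA-β-gal staining and BrdU incorporation assessed in parallel.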

[20] = tested on: T47D; assay: Cytotoxicity against human T47D cells after 72 hrs by SRB assay; type: functional, cell-based
[21] = tested on: Huh-7; assay: Reduction in intrinsic cellular ATP consumption in human HuH7 cells at IC50 after 24 hrs by bioluminescence assay; type: functional, cell-based
Outline: (§4)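 Cells treated for 24 h, with staurosporine as positive control and DMSO-only controls. 20 µg lysate protein in kinase buffer (40 mM Tris-HCl pH 7.6, 20 mM MgCl2, 0.1 mg/ml BSA), no exogenous ATP added. Luciferase ATP-detection reagent added, 10 min in the dark at room temperature, then luminescence read. Higher signal taken as reduced ATP consumption.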

[22] = Cytotoxicity against human HuH7 cells after 48 hrs by SRB assay; type: functional, cell-based; settings: Huh-7, 48 h; outline: as §1
[23] = tested on: Mahlavu; assay: Induction of […] in human Mahlavu cells assessed as PARP cleavage at IC50 after 72 hrs by Western blotting analysis; type: functional, cell-based
[24] = Cytotoxicity against human FOCUS cells after 48 hrs by SRB assay; type: functional, cell-based; outline: as §1
[25] = Cytotoxicity against human Hep3B cells after 72 hrs by SRB assay; type: functional, cell-based, Hep 3B2; outline: as §2
[26] = tested on: Mahlavu; assay: Cytotoxicity against human Mahlavu cells measured every 30 mins up to 120 hrs by RT-CES method
[27] = tested on: PLC; assay: Cytotoxicity against human PLC cells after 72 hrs by SRB assay; type: functional, cell-based; outline: as §2
[28] = tested on: Mahlavu; assay: Reduction in intrinsic cellular ATP consumption in human Mahlavu cells at IC50 after 24 hrs by bioluminescence assay; type: functional, cell-based; outline: as §4
[29] = Cytotoxicity against human SNU182 cells after 72 hrs by SRB assay; type: functional, cell-based; settings: SNU-182, 72 h; outline: as §2
[30] = Cytotoxicity against human HuH7 cells after 72 hrs by SRB assay; type: functional, cell-based; settings: Huh-7, 72 h; outline: as §1
[31] = tested on: FOCUS; assay: Cytotoxicity against human FOCUS cells assessed as condensed apoptotic nuclei after 72 hrs by Hoechst […] staining-based fluorescence microscopy; type: functional, cell-based
[32] = tested on: HepG2; assay: Cytotoxicity against human HepG2 cells at 2.5 to 40 uM by RT-CES method; type: functional, cell-based; settings: TDE = time-dependent effect; outline: as §3
[33] = tested on: Huh-7; assay: Cytotoxicity against human HuH7 cells at 2.5 to 40 uM by RT-CES method; type: functional, cell-based; settings: TDE = time-dependent effect; outline: as §3
[34] = Cytotoxicity against human Mahlavu cells after 72 hrs by SRB assay; type: functional, cell-based; outline: as §1

FC(F)(F)c1ccc(N2CCN(c3ncnc4c3ncn4C3CCCC3)CC2)cc1
Activity [1]: inactive
IC50 [2]: 2.7 µM
IC50 [3]: Not Active
IC50 [4]: 16.7 µM
Activity [5]: tde
Activity [6]: inactive
IC50 [7]: < 0.1 µM
IC50 [8]: 0.2 µM
IC50 [9]: 0.3 µM
Activity [10]: Dose-dependent effect
IC50 [11]: 1.2 µM
IC50 [12]: 0.8 µM
IC50 [13]: 0.2 µM
Activity [14]: Active
IC50 [15]: 50.1 µM
IC50 [16]: 0.1 µM
Activity [17]: Dose-dependent effect
Activity [18]: inactive
Activity [19]: Active
IC50 [20]: < 0.1 µM
Activity [21]: Active
IC50 [22]: 1.4 µM
Activity [23]: inactive
IC50 [24]: 0.3 µM
IC50 [25]: 0.8 µM
Activity [26]: Dose-dependent effect
IC50 [27]: 6.4 µM
Activity [28]: Active
IC50 [29]: 9.6 µM
IC50 [30]: 0.2 µM
Activity [31]: Active
Activity [32]: tde
Activity [33]: tde
IC50 [34]: 0.1 µM
